Experimental data published in ChEMBL document CHEMBL1789904, “Imaging of Plasmodium liver stages to drive next-generation antimalarial drug discovery” (Science, 2011).

System: Plasmodium yoelii
Experiment: NOVARTIS: Antimalarial liver stage activity measured as reduction in Plasmodium yoelii schizont area in HepG2-A16-CD81 cells by immuno-fluorescence, and median schizont size at 10uM compound concentration
Format: functional, organism-based
Conditions: for IC50: Plasmodium yoelii, HepG2-A16-CD81
Method in brief: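 Host and parasite nuclei stained with Hoechst 33342, parasites with αPyHSP70 antibody; 25 images per well by high-content imaging; median parasite (schizont) area measured by automated image analysis, ~50 schizonts per experiment, two or more independent experiments.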

Structure (SMILES) | Schizont size [um] | IC50 [nM]
CN1CCN(c2ccc(Nc3c4ccccc4nc4ccccc34)cc2)CC1 | 45.82 | 547
CCOC(=O)c1cnc2ccc(C(C)C)cc2c1O | 31.42 | 352
CCN(CC)CCCNc1nc2cc(OC)c(OC)cc2c2nc(-c3ccccc3)nn12 | 52.61 | 327
O=C(Nc1ccc(C(F)(F)F)cc1)c1ccc(NCCCN2CCCCCC2)c([N+](=O)[O-])c1 | 74.21 | 450
COc1cccc(C(=O)NC(c2ccccc2OC)c2cc(Cl)c3cccnc3c2O)c1 (stereo unspecified) | 20.25 | 544
COc1ccc2nc(C)cc(Nc3ccc(Cl)c(Cl)c3)c2c1 | 39.25 | 438
O=C(c1cccs1)N1CCN(c2ccc([N+](=O)[O-])c(NC3CC3)c2)CC1 | 83.6 | 692
Oc1cccc(Nc2nc(NCC3CCCO3)c3ccccc3n2)c1 (stereo unspecified) | 74.32 | 1040
COc1ccc2nc(-c3ccccc3)cc(NCCN(C)C)c2c1 | 69.1 | 570
c1ccc2c(NCCc3c[nH]cn3)c3ccccc3nc2c1 | 110.22 | 706
COc1cc(C(=O)N2N=C(c3c(-c4ccccc4)c4cc(Br)ccc4[nH]c3=O)CC2c2cccc([N+](=O)[O-])c2)cc(OC)c1OC (stereo unspecified) | 29.43 | 435
CCCN(CCC)CCCNc1ccc(C(=O)Nc2ccc(C)c(F)c2)cc1[N+](=O)[O-] | 83.5 | 646
Cc1cc(OC(C)C(=O)N2CCc3ccccc32)ccc1Cl (stereo unspecified) | 59.6 | 776
Oc1c(C(Nc2ccccn2)c2cccc(Cl)c2Cl)ccc2cccnc12 (stereo unspecified) | 23.8 | 402
O=C(Nc1ccc(-c2nc3cc(NC(=O)c4ccc(Br)o4)ccc3[nH]2)cc1)c1ccc(Br)o1 | 101.14 | 812
c1ccc(Nc2ccnc(Nc3ccccc3)n2)cc1 | 92.37 | 1480
CCOc1ccc(Nc2cc(=O)oc3ccccc23)cc1 | 43.94 | 502
COc1ccc(Nc2cc(C)nc(NCc3ccccc3)n2)cc1 | 57.82 | 636
CCN(CC)CCN(Cc1cc2ccc(C)cc2[nH]c1=O)C(=S)NC(C)c1ccccc1 (stereo unspecified) | 66.17 | 883
COC(=O)C1=C(C)NC2=C(C(=O)CC(c3ccccc3Cl)C2)C1c1ccc([N+](=O)[O-])cc1 (stereo unspecified) | 61.06 | 842
Cc1cc(Nc2cccc(F)c2)nc(NCc2ccccc2)n1 | 73.06 | 1110
O=c1c2c([nH]c3ccccc13)CCCCCC2 | 42.48 | 727
CC(C)c1nc(N2CCN(C(=O)Nc3ccccc3)CC2)c(C#N)c2c1COC(C)(C)C2 | 82.25 | 1020
COc1cccc(NC(=O)c2ccc(NCCCN3CC(C)CC(C)C3)c([N+](=O)[O-])c2)c1 (stereo unspecified) | 87.57 | 437
Cc1ccc(Nc2nc3c(N)nnc(N)c3nc2Nc2ccc(C)cc2)cc1 | 50.31 | 488
Nc1ccc(-c2nc3cc(Oc4ccc(Oc5ccc6[nH]c(-c7ccc(N)cc7)nc6c5)cc4)ccc3[nH]2)cc1 | 116.48 | 319

Structure (SMILES) | Schizont size [um] | IC50 [nM]
CCCCC(=O)NC(c1cccc([N+](=O)[O-])c1)c1ccc2cccnc2c1O (stereo unspecified) | 23.69 | 449
Br.O=C(Cn1ccc(=NCc2ccccc2)cc1)c1ccc(I)cc1 | 44.99 | 825
COc1ccc(C2CC(=O)C3=C(C2)NC(C)=C(C(=O)OC2CCCC2)C3c2cccc(C)c2)cc1OC (stereo unspecified) | 66.8 | 779
c1ccc(OCCOc2ccc(Nc3c4ccccc4nc4ccccc34)cc2)cc1 | 41.33 | 559
CC(=O)N1c2ccc(C)cc2C(C)(c2ccccc2)CC1(C)C (stereo unspecified) | 105.42 | 1250
CCCCCCCCn1c(C)[n+](CC)c2cc(C(=O)OCC)ccc21.[I-] | 63.77 | 990
FC(F)(F)c1ccccc1NC(=S)N1CCCN(c2nc3ccc(Cl)cc3s2)CC1 | 91.85 | 1620
Cc1ccc(-c2cn3c([n+]2-c2ccccc2)SCC3)cc1.[Br-] | 62.52 | 1090
Cl.Fc1ccccc1Nc1nc(NCc2ccccc2)c2ccccc2n1 | 37.58 | 690
C=CC[N+]1(CC#Cc2cccc3ccccc23)CCCCC1.[Br-] | 80.06 | 908
CCCC(=O)N1CCN(c2nc(Cc3ccccc3)c3c(c2C#N)CC(C)(C)OC3)CC1 | 22.44 | 348
CCCCCCOc1ccc(C(C)=NNC2=NCCN2)cc1[N+](=O)[O-] | 60.96 | 784
CCCCCCCC[n+]1c(C)n(C)c2cc(Cl)c(Cl)cc21.[I-] | 40.39 | 419
Brc1ccc(-c2cn3c([n+]2-c2ccccc2)SCC3)cc1.[Br-] | 78.7 | 828
CCN(CC)c1ccc(NC(=O)c2cccs2)cc1 | 54.07 | 396
CCCc1nc2ccc(NC(=O)c3ccco3)cc2c(=O)n1Cc1ccc(-c2ccccc2)cc1 | 25.78 | 306
O=C(c1ccc([N+](=O)[O-])cc1)c1ccc(Cl)c(Cl)c1 | 109.39 | 1640
CCC(=O)NC(c1ccccc1Cl)c1cc(Cl)c2cccnc2c1O (stereo unspecified) | 55.11 | 1010
Nc1cccc(C(=O)Nc2ccc(Oc3cccc(Oc4ccc(NC(=O)c5cccc(N)c5)cc4)c3)cc2)c1 | 90.81 | 1760
CCOC(=O)C1=C(C)NC2=C(C(=O)C(C(=O)OCC)C(c3ccccc3OC)C2)C1c1ccc([N+](=O)[O-])cc1 (stereo unspecified) | 76.3 | 335
COC(=O)c1c(-c2c(Cl)cccc2Cl)noc1NC(=O)NN1CCCCC1 | 75.67 | 647
CN(C)CCCN(Cc1cc2cc3c(cc2[nH]c1=O)OCO3)C(=S)Nc1cccc(Cl)c1 | 60.22 | 818
COc1ccc(C(NC(=O)c2cccnc2)c2cc(Cl)c3cccnc3c2O)cc1 (stereo unspecified) | 21.08 | 542
CCN(CC)CCCN(Cc1cc2ccc(C)cc2[nH]c1=O)C(=S)Nc1cccc(Cl)c1 | 58.76 | 448
COc1ccc(Nc2nc(NCc3ccccc3)c3ccccc3n2)cc1 | 29.96 | 305
CC(=O)N(C1=C(N2CCOCC2)C(=O)c2ccccc2C1=O)c1ccc(I)cc1 | 50.1 | 602

Structure (SMILES) | Schizont size [um] | IC50 [nM]
CCC(Sc1nnc(-c2ccc(C)cc2)c(-c2ccc(C)cc2)n1)C(=O)NCCOC (stereo unspecified) | 42.59 | 303
O=[N+]([O-])c1cccc(C(Nc2nccs2)c2ccc3cccnc3c2O)c1 (stereo unspecified) | 43.42 | 358
Cl.Clc1cccc(Nc2nc(NCc3ccco3)c3ccccc3n2)c1 | 36.64 | 383
CN(C)c1cc[n+](CC(=O)Nc2ccc(Cl)cc2)cc1.[Cl-] | 69.62 | 584
Cc1ccnc(NC(c2ccc3ccccc3c2)c2ccc3cccnc3c2O)c1 (stereo unspecified) | 26.72 | 556
CCOC(=O)C1=C(C)NC2=C(C(=O)C(C(=O)OCC)C(c3ccccc3OC)C2)C1c1cc(OC)c(OC)c(OC)c1 (stereo unspecified) | 103.54 | 509
CC(=O)N(C1=C(N2CCOCC2)C(=O)c2ccccc2C1=O)c1cccc(Cl)c1 | 43.73 | 744
CCOc1ccc(Nc2nc(NCc3ccccc3)c3ccccc3n2)cc1.Cl | 23.69 | 480
Cc1ccc(Nc2cc(C)nc(NCc3ccccc3)n2)c(C)c1 | 89.14 | 1300
O=C(Nc1ccc(Oc2cccc(Oc3ccc(NC(=O)c4ccc(Br)o4)cc3)c2)cc1)c1ccc(Br)o1 | 18.79 | 433
CCCCc1c(C)nc2c(OC)cccc2c1O | 42.59 | 561
CCOC(=O)c1cnc2ccc(OC)cc2c1Cl | 31 | 410
Cc1cccc(-c2cc3nc(C)c(C)c(O)n3n2)c1 | 67.43 | 1100
CCCCCc1c(C)c(C#N)c2nc3ccccc3n2c1NCCN(CC)CC | 74 | 702
OC1=C2C(=Nc3ccccc3SC2c2ccc(Br)cc2)c2ccccc21 (stereo unspecified) | 34.03 | 327
COc1ccc(C2Sc3ccccc3N=C3C2=C(O)c2ccccc23)cc1 (stereo unspecified) | 39.14 | 706
Cc1cc(C(=O)Nc2cnn(Cc3ccc(Cl)cc3Cl)c2)no1 | 57.82 | 335
O=c1c2c([nH]c3ccccc13)CCCC2 | 39.45 | 500
CCOC(=O)CN(N=O)C1=C(N2CC2)C(=O)c2ccccc2C1=O | 35.8 | 480
CCC[n+]1cccc2ccc3cccnc3c21 | 43.42 | 903
Cc1cn2c3ccccc3n(CCN3CCCC3)c2n1 | 126.09 | 1070
Oc1cccc2ccc[n+](CC(O)Cn3c4ccccc4c4ccccc43)c12.[Cl-] (stereo unspecified) | 49.37 | 311
N#Cc1ccc(NC(=O)NC2CC3CCCC(C2)N3CCc2ccccc2)cc1 (stereo unspecified) | 62 | 497
O=C(c1cnsn1)N1CCCC(COc2cccc(CN3CCC(Cc4ccccc4)CC3)c2)C1 (stereo unspecified) | 69.41 | 609
CCN1CCN(c2c(C(=O)c3ccccc3)cnc3cc(OC)c(OC)cc23)CC1 | 89.76 | 367
CCCCN(CCCC)S(=O)(=O)c1ccc(NC(=O)c2ccco2)cc1 | 35.28 | 377
